Measurements as given in article PMC3629979 (Molecular imaging, 2010).

How the values were obtained:
U87MG tumor = test: In vivo NIRF optical imaging of U87MG tumor-bearing nude mice; details: for nonspecific tumor targeting / accumulation of unconjugated dye: Cy5.5 and Cy7 data not shown; for tumor to muscle ratio, time course: 1, 2 and 4 hours postinjection, in words; for tumor to muscle ratio, time course / tumor to muscle ratio: 0.5 nmol i.v.; for tumor to muscle ratio: light intensity ratio, 4 hours postinjection, mean ± SD, n = 3
[1] = for kidney uptake: 4 hours postinjection, 0.5 nmol i.v., ex vivo imaging, in words; for excretion route: inferred from kidney uptake at 4 hours postinjection
in vivo = details: female, athymic nude, mouse, U87MG tumor, iv, 0.5 nmol
murine integrin β3 = test: Immunofluorescence colocalization in U87MG tumor sections, murine integrin β3; assay type: in vivo; details: 1 nmol i.v., 30 minutes postinjection; frozen tumor sections; one mouse
Outline: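 Single female athymic nude mouse with subcutaneous U87MG xenograft (5 × 10⁶ cells, right front flank; tumours 100 to 300 mm³) given 1 nmol Cy5.5-labelled test compound by tail vein. Killed at 30 min, perfused with 20 mL PBS, tumour frozen-sectioned. Sections incubated 1 h at room temperature with hamster antimouse integrin β3 (1:100), then FITC secondary (1:200). Fluorescence microscopy overlay.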

Compound	nonspecific tumor targeting / accumulation of unconjugated dye (U87MG tumor)	tumor to muscle ratio, time course (U87MG tumor)	tumor to muscle ratio (U87MG tumor)	kidney uptake [1]	excretion route [1]	tissue uptake at 4 h (in vivo) [%ID/g]	other results
CC1(C)C(/C=C/C2=C(Oc3ccc(S(=O)(=O)O)cc3)C(=C/C=C3/N(CCCCS(=O)(=O)O)c4ccc(S(=O)(=O)[O-])cc4C3(C)C)/CCC2)=[N+](CCCCCC(=O)O)c2ccc(S(=O)(=O)O)cc21 [IRDye800, reference compound]	only a lower nonspecific tumor accumulation						
CC1(C)C(=CC=C2CCCC(C=CC3=[N+](CCCCCC(=O)N[C@@H](CCC(=O)NCCOCCOCCOCCOCCC(=O)NCCCC[C@@H]4NC(=O)[C@@H](Cc5ccccc5)NC(=O)[C@H](CC(=O)O)NC(=O)CNC(=O)[C@H](CCCNC(=N)N)NC4=O)C(=O)NCCOCCOCCOCCOCCC(=O)NCCCC[C@@H]4NC(=O)[C@@H](Cc5ccccc5)NC(=O)[C@H](CC(=O)O)NC(=O)CNC(=O)[C@H](CCCNC(=N)N)NC4=O)c4ccc(S(=O)(=O)O)cc4C3(C)C)=C2Oc2ccc(S(=O)(=O)O)cc2)N(CCCCS(=O)(=O)[O-])c2ccc(S(=O)(=O)O)cc21 [IRDye800-PEG4-RGD2, IRDye800-E[PEG4-c(RGDfK)]2]		increased tumor to muscle ratios from 1 to 4 hours	4.63 ± 0.28	high kidney uptake	mainly excreted by the renal route	5.87 ± 1.21	
Cy5.5 [reference compound]	relatively high tumor-nonspecific targeting						
CCN1C(=CC=CC=CC=CC2=[N+](CCCCCC(=O)O)c3ccc(S(=O)(=O)O)cc3C2(C)C)C(C)(C)c2cc(S(=O)(=O)[O-])ccc21 [Cy7, reference compound]	relatively high tumor-nonspecific targeting						
CC1(C)C(=CC=C2CCCC(C=CC3=[N+](CCCCCC(=O)N[C@@H](CCC(=O)NCCCC[C@@H]4NC(=O)[C@@H](Cc5ccccc5)NC(=O)[C@H](CC(=O)O)NC(=O)CNC(=O)[C@H](CCCNC(=N)N)NC4=O)C(=O)NCCCC[C@@H]4NC(=O)[C@@H](Cc5ccccc5)NC(=O)[C@H](CC(=O)O)NC(=O)CNC(=O)[C@H](CCCNC(=N)N)NC4=O)c4ccc(S(=O)(=O)O)cc4C3(C)C)=C2Oc2ccc(S(=O)(=O)O)cc2)N(CCCCS(=O)(=O)[O-])c2ccc(S(=O)(=O)O)cc21 [IRDye800-RGD2, IRDye800-E[c(RGDfK)]2]		increased tumor to muscle ratios from 1 to 4 hours	3.31 ± 0.22	high kidney uptake	mainly excreted by the renal route	2.71 ± 0.77	
Cy5.5-E[PEG4-c(RGDfK)]2 [Cy5.5-PEG4-RGD2]							colocalization with murine integrin β3 (murine integrin β3): good colocalization
